In brackets after ≈: the same amount, converted by molar mass.
Key:
[1] = Selectivity index, ratio of EC50 for toxicity in human A549 cells to MIC50 for antifungal activity against Candida glabrata ATCC 2001; type: cell-based; conditions: read-out: Selectivity Index
Outline: (§1)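 Selectivity index is the EC50 against the mammalian line (A549 or BEAS-2B) divided by the MIC against the given fungal strain.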

Candida albicans [2] = experiment: Antifungal activity against ITC and FLC-resistant Candida albicans ATCC 1237 incubated for 48 hrs by modified CLSI M27-A3 protocol based method; type: functional; conditions: ATCC 1237, 48 h
Outline: (§2)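 Because these Candida strains show trailing growth, MIC-2 was read, meaning 50% growth inhibition. Caspofungin and voriconazole were tested here; other controls came from earlier work.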

[3] = Selectivity index, ratio of EC50 for toxicity in human BEAS2B cells to MIC50 for antifungal activity against ITC and FLC-susceptible Candida albicans ATCC MYA-2876; type: cell-based; conditions: BEAS-2B cells, read-out: Selectivity Index
Outline: (§3)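 Ratio of the compound's EC50 against BEAS-2B cells to its MIC against the named C. albicans strain. […] For C. albicans strains other than ATCC 10231, trailing growth meant MIC-2 was taken, meaning 50% growth inhibition.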

[4] = Selectivity index, ratio of EC50 for toxicity in human A549 cells to MIC50 for antifungal activity against ITC and FLC-susceptible Candida albicans ATCC MYA-2310; type: cell-based; conditions: read-out: Selectivity Index; outline: as §1
[5] = Selectivity index, ratio of EC50 for toxicity in human BEAS2B cells to MIC50 for antifungal activity against Aspergillus terreus ATCC MYA-3633; type: cell-based; conditions: read-out: Selectivity Index; outline: as §1
Candida albicans [6] = experiment: Antifungal activity against Candida albicans ATCC 64124 incubated for 48 hrs by modified CLSI M27-A3 protocol based method; type: functional; conditions: ATCC 64124, 48 h
Candida albicans [7] = experiment: Antifungal activity against ITC and FLC-resistant Candida albicans ATCC MYA-1003 incubated for 48 hrs by modified CLSI M27-A3 protocol based method; type: functional; conditions: ATCC MYA-1003, 48 h; outline: as §2
[8] = Toxicity in human A549 cells assessed as reduction in cell viability incubated for 24 hrs by resazurin dye based assay
Outline: (§4)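 Toxicity tested in the nucleated lines A549 and BEAS-2B to give EC50 values. Selectivity index is EC50 against the mammalian line divided by the MIC against a given fungal strain.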

Aspergillus flavus = experiment: Antifungal activity against Aspergillus flavus ATCC MYA-3631 incubated for 48 hrs by CLSI M38-A2 protocol based method; type: functional; conditions: ATCC MYA-3631, 48 h
[9] = Selectivity index, ratio of EC50 for toxicity in human A549 cells to MIC50 for antifungal activity against ITC and FLC-resistant Candida albicans ATCC MYA-1003; type: cell-based; conditions: read-out: Selectivity Index; outline: as §1
[10] = Selectivity index, ratio of EC50 for toxicity in human BEAS2B cells to MIC50 for antifungal activity against ITC and FLC-resistant Candida albicans ATCC MYA-1003; type: cell-based; conditions: BEAS-2B cells, read-out: Selectivity Index; outline: as §1
Pichia kudriavzevii = experiment: Antifungal activity against Candida krusei ATCC 6258 incubated for 48 hrs by modified CLSI M27-A3 protocol based method; type: functional; conditions: ATCC 6258, 48 h
Outline: (§5)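 For C. albicans ATCC 10231, C. krusei ATCC 6258 and C. parapsilosis ATCC 22019, MIC-0 was read, meaning complete growth inhibition. For azole controls, MIC-2 (50% growth inhibition) was reported instead. Caspofungin and voriconazole were tested here; other controls came from earlier work.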

[11] = Selectivity index, ratio of EC50 for toxicity in human BEAS2B cells to MIC50 for antifungal activity against Candida albicans ATCC 10231; type: cell-based; conditions: BEAS-2B cells, read-out: Selectivity Index; outline: as §1
[12] = Selectivity index, ratio of EC50 for toxicity in human BEAS2B cells to MIC50 for antifungal activity against Candida krusei ATCC 6258; type: cell-based; conditions: BEAS-2B cells, read-out: Selectivity Index; outline: as §1
[13] = Selectivity index, ratio of EC50 for toxicity in human A549 cells to MIC50 for antifungal activity against Aspergillus flavus ATCC MYA-3631; type: cell-based; conditions: read-out: Selectivity Index; outline: as §1
[14] = Selectivity index, ratio of EC50 for toxicity in human BEAS2B cells to MIC50 for antifungal activity against Aspergillus flavus ATCC MYA-3631; type: cell-based; conditions: read-out: Selectivity Index; outline: as §1
[15] = Selectivity index, ratio of EC50 for toxicity in human A549 cells to MIC50 for antifungal activity against Candida albicans ATCC 10231; type: cell-based; conditions: read-out: Selectivity Index; outline: as §1
Candida parapsilosis = experiment: Antifungal activity against Candida parapsilosis ATCC 22019 incubated for 48 hrs by modified CLSI M27-A3 protocol based method; type: functional; conditions: Lodderomyces parapsilosis, ATCC 22019, 48 h; outline: as §5
[16] = Toxicity in human BEAS2B cells assessed as reduction in cell viability incubated for 24 hrs by resazurin dye based assay; conditions: BEAS-2B cells; outline: as §4
[17] = Selectivity index, ratio of EC50 for toxicity in human A549 cells to MIC50 for antifungal activity against Aspergillus nidulans ATCC 38163; type: cell-based; conditions: read-out: Selectivity Index; outline: as §1
Nakaseomyces glabratus = experiment: Antifungal activity against Candida glabrata ATCC 2001 incubated for 48 hrs by modified CLSI M27-A3 protocol based method; type: functional; conditions: ATCC 2001, 48 h
[18] = Selectivity index, ratio of EC50 for toxicity in human A549 cells to MIC50 for antifungal activity against ITC and FLC-susceptible Candida albicans ATCC MYA-2876; type: cell-based; conditions: read-out: Selectivity Index; outline: as §1
[19] = Selectivity index, ratio of EC50 for toxicity in human BEAS2B cells to MIC50 for antifungal activity against Aspergillus nidulans ATCC 38163; type: cell-based; conditions: read-out: Selectivity Index; outline: as §1
Aspergillus nidulans = experiment: Antifungal activity against Aspergillus nidulans ATCC 38163 incubated for 48 hrs by CLSI M38-A2 protocol based method; type: functional; conditions: ATCC 38163, 48 h
[20] = Selectivity index, ratio of EC50 for toxicity in human A549 cells to MIC50 for antifungal activity against Aspergillus terreus ATCC MYA-3633; type: cell-based; conditions: read-out: Selectivity Index; outline: as §1
Aspergillus terreus = experiment: Antifungal activity against Aspergillus terreus ATCC MYA-3633 incubated for 48 hrs by CLSI M38-A2 protocol based method; type: functional; conditions: ATCC MYA-3633, 48 h
[21] = Selectivity index, ratio of EC50 for toxicity in human BEAS2B cells to MIC50 for antifungal activity against Candida glabrata ATCC 2001; type: cell-based; conditions: BEAS-2B cells, read-out: Selectivity Index; outline: as §1
[22] = Selectivity index, ratio of EC50 for toxicity in human A549 cells to MIC50 for antifungal activity against Candida albicans ATCC 64124; type: cell-based; conditions: read-out: Selectivity Index; outline: as §1
[23] = Selectivity index, ratio of EC50 for toxicity in human A549 cells to MIC50 for antifungal activity against ITC and FLC-resistant Candida albicans ATCC MYA-90819; type: cell-based; conditions: read-out: Selectivity Index; outline: as §1
[24] = Selectivity index, ratio of EC50 for toxicity in human BEAS2B cells to MIC50 for antifungal activity against Candida albicans ATCC 64124; type: cell-based; conditions: BEAS-2B cells, read-out: Selectivity Index; outline: as §1
Candida albicans [25] = experiment: Antifungal activity against ITC and FLC-susceptible Candida albicans ATCC MYA-2876 incubated for 48 hrs by modified CLSI M27-A3 protocol based method; type: functional; conditions: ATCC MYA-2876, 48 h; outline: as §2
[26] = Selectivity index, ratio of EC50 for toxicity in human BEAS2B cells to MIC50 for antifungal activity against ITC and FLC-resistant Candida albicans ATCC MYA-90819; type: cell-based; conditions: BEAS-2B cells, read-out: Selectivity Index; outline: as §3
Candida albicans [27] = experiment: Antifungal activity against Candida albicans ATCC 10231 incubated for 48 hrs by modified CLSI M27-A3 protocol based method; type: functional; conditions: ATCC 10231, 48 h; outline: as §5
[28] = Selectivity index, ratio of EC50 for toxicity in human A549 cells to MIC50 for antifungal activity against Candida krusei ATCC 6258; type: cell-based; conditions: read-out: Selectivity Index; outline: as §1
[29] = Selectivity index, ratio of EC50 for toxicity in human BEAS2B cells to MIC50 for antifungal activity against ITC and FLC-resistant Candida albicans ATCC 1237; type: cell-based; conditions: BEAS-2B cells, read-out: Selectivity Index; outline: as §1
[30] = Selectivity index, ratio of EC50 for toxicity in human BEAS2B cells to MIC50 for antifungal activity against ITC and FLC-susceptible Candida albicans ATCC MYA-2310; type: cell-based; conditions: BEAS-2B cells, read-out: Selectivity Index; outline: as §3
Candida albicans [31] = experiment: Antifungal activity against ITC and FLC-susceptible Candida albicans ATCC MYA-2310 incubated for 48 hrs by modified CLSI M27-A3 protocol based method; type: functional; conditions: ATCC MYA-2310, 48 h
Candida albicans [32] = experiment: Antifungal activity against ITC and FLC-resistant Candida albicans ATCC MYA-90819 incubated for 48 hrs by modified CLSI M27-A3 protocol based method; type: functional; conditions: ATCC MYA-90819, 48 h
[33] = Selectivity index, ratio of EC50 for toxicity in human A549 cells to MIC50 for antifungal activity against ITC and FLC-resistant Candida albicans ATCC 1237; type: cell-based; conditions: read-out: Selectivity Index; outline: as §1

CC[C@@H]([C@H](C)O)n1ncn(-c2ccc(N3CCN(c4ccc(OC[C@@H]5CO[C@@](Cn6cncn6)(c6ccc(F)cc6F)C5)cc4)CC3)cc2)c1=O [POSACONAZOLE]
selectivity ratio [1]: 308 | MIC50 (Candida albicans [2]): 22.3 µM (≈ 15.6 µg/mL) | selectivity ratio [3]: 3 | selectivity ratio [4]: 1 | selectivity ratio [5]: 54 | MIC50 (Candida albicans [6]): > 89.2 µM | MIC50 (Candida albicans [7]): 22.3 µM (≈ 15.6 µg/mL) | EC50 at 24 h [8]: 37 mg/L (≈ 52.8 µM) | MIC50 (Aspergillus flavus): 0.34 µM (≈ 0.238 µg/mL) | selectivity ratio [9]: 2 | selectivity ratio [10]: 2 | MIC50 (Pichia kudriavzevii): 0.09 µM (≈ 0.0631 µg/mL) | selectivity ratio [11]: 52 | selectivity ratio [12]: 433 to 867 | selectivity ratio [13]: 154 | selectivity ratio [14]: 108 | selectivity ratio [15]: 74 | MIC50 (Candida parapsilosis): < 0.04 µM | EC50 at 24 h [16]: 26 mg/L (≈ 37.1 µM) | selectivity ratio [17]: 190 | MIC50 (Nakaseomyces glabratus): 0.17 µM (≈ 0.119 µg/mL) | selectivity ratio [18]: 5 | selectivity ratio [19]: 133 | MIC50 (Aspergillus nidulans): 0.28 µM (≈ 0.196 µg/mL) | selectivity ratio [20]: 77 | MIC50 (Aspergillus terreus): 0.68 µM (≈ 0.477 µg/mL) | selectivity ratio [21]: 217 | selectivity ratio [22]: 1 | selectivity ratio [23]: 1 | selectivity ratio [24]: 0.4 | MIC50 (Candida albicans [25]): 11.1 µM (≈ 7.78 µg/mL) | selectivity ratio [26]: 1 | MIC50 (Candida albicans [27]): 0.71 µM (≈ 0.498 µg/mL) | selectivity ratio [28]: 617 to 1230 | selectivity ratio [29]: 2 | selectivity ratio [30]: 1 | MIC50 (Candida albicans [31]): 44.7 µM (≈ 31.3 µg/mL) | MIC50 (Candida albicans [32]): 44.7 µM (≈ 31.3 µg/mL) | selectivity ratio [33]: 2

Source: ChEMBL document CHEMBL4265871, “Novel alkylated azoles as potent antifungals” (Eur J Med Chem, 2017)
